From ChEMBL document CHEMBL1137839, “Potent antitumor N-mustard derivatives of 9-anilinoacridine, synthesis and antitumor evaluation” (Bioorg Med Chem Lett, 2004)
pIC50: −log10 of the molar value.

What was measured:
CCRF-CEM = experiment: Concentration required for growth inhibition of human lymphoblastic leukemic cell line (CCRF-CEM) was determined; format: functional, cell-based
In short: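 Leukemic CCRF-CEM cells and their vinblastine-resistant (CCRF-CEM/VBL) and taxol-resistant (CCRF-CEM/taxol) sublines were incubated for 72 h. Growth inhibition was read by XTT assay and expressed as IC50. For the resistant sublines, fold resistance was calculated relative to the parent CCRF-CEM IC50.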

[1] = Concentration required for growth inhibition of taxol resistant human lymphoblastic leukemic cell line (CCRF-CEM/taxol) was determined; format: functional, cell-based
In short: (§1)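 Drug-resistant human lymphoblastic leukemia sublines (vinblastine-resistant CCRF-CEM/VBL; taxol-resistant CCRF-CEM/taxol). Growth inhibition measured by XTT assay after 72 h incubation, reported as IC50.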

HCT-116 = experiment: Concentration required for growth inhibition of human HCT116 colon tumor cell line […] was determined; format: functional, cell-based
A549 = experiment: Concentration required for growth inhibition of […] was determined; format: functional, cell-based; conditions: Homo sapiens
Mus musculus [2] = experiment: Average change in body weight of mice bearing human mammary carcinoma (MX-1) xenograft on 14th day of administration (dose = 1-2 mg/kg); format: functional
In short: (§2)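 Nude mice (n = 3) bearing human MX-1 mammary carcinoma xenografts (Day 0). Intravenous treatment started on D11, when tumors were 80–120 mm3, at 1–2 mg/kg on a Q3D × 7 schedule. Body weight was taken as total body weight minus tumor weight. Animals with excessive tumor burden (>3500 mm3) were sacrificed.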

Mus musculus [3] = experiment: Average change in body weight of mice bearing human mammary carcinoma (MX-1) xenograft on 17th day of administration (dose = 1-2 mg/kg); format: functional; in short: as §2
Mus musculus [4] = experiment: Average change in body weight of mice bearing human mammary carcinoma (MX-1) xenograft on 20th day of administration (dose = 1-2 mg/kg); format: functional; in short: as §2
Mus musculus [5] = experiment: Average change in body weight of mice bearing human mammary carcinoma (MX-1) xenograft on 23th day of administration (dose = 1-2 mg/kg); format: functional; in short: as §2
Mus musculus [6] = experiment: Average change in body weight of mice bearing human mammary carcinoma (MX-1) xenograft on 26th day of administration (dose = 1-2 mg/kg); format: functional; in short: as §2
[7] = Average tumor size of human mammary carcinoma (MX-1) xenograft in mice on 17th day of administration (dose = 1-2 mg/kg); format: organism-based; conditions: mouse, in vivo
In short: (§3)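 Human MX-1 breast carcinoma xenografts in nude mice (n = 3) with tumors established on Day 0. Dosing was iv, 1–2 mg/kg Q3D × 7, beginning D11 at tumor size 80–120 mm3. Tumor size was tracked in mm3, and mice were sacrificed when tumors exceeded 3500 mm3.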

[8] = Average tumor size of human mammary carcinoma (MX-1) xenograft in mice on 20th day of administration (dose = 1-2 mg/kg); format: organism-based; conditions: mouse, in vivo; in short: as §3
[9] = Average tumor size of human mammary carcinoma (MX-1) xenograft in mice on 23th day of administration (dose = 1-2 mg/kg); format: organism-based; conditions: mouse, in vivo; in short: as §3
[10] = Concentration required for growth inhibition of vinblastine resistant human lymphoblastic leukemic cell line (CCRF-CEM/VBL) was determined; format: functional, cell-based; in short: as §1

pIC50 (HCT-116) | pIC50 (A549) | Structure (SMILES) | pIC50 (CCRF-CEM) | pIC50 [1] | pIC50 [10] | other results
– | – | Cc1cccc2c(Nc3cccc(OCCN(CCCl)CCCl)c3)c3cccc(C(=O)NCCN(C)C)c3nc12 | 8.52 | – | – | –
8.06 | 8.00 | CC[C@]1(O)C[C@@H]2CN(CCc3c([nH]c4ccccc34)[C@@](C(=O)OC)(c3cc4c(cc3OC)N(C)[C@H]3[C@@](O)(C(=O)OC)[C@H](OC(C)=O)[C@]5(CC)C=CCN6CC[C@]43[C@@H]65)C2)C1 [VINBLASTINE] | 8.92 | 7.54 | 6.27 | –
– | – | ClCCN(CCCl)CCOc1cccc(Nc2c3ccccc3nc3ccccc23)c1 | 7.05 | – | – | –
– | – | Cc1cccc2c(Nc3ccc(OCCN(CCCl)CCCl)cc3)c3cccc(C(=O)NCCN(C)C)c3nc12 | 6.11 | – | – | –
– | 7.33 | Nc1cc(CO)cc(Nc2c3ccccc3nc3ccccc23)c1 | 6.12 | 6.22 | 5.80 | –
8.59 | 8.54 | CC(=O)O[C@H]1C(=O)[C@@]2(C)[C@H]([C@H](OC(=O)c3ccccc3)[C@]3(O)C[C@H](OC(=O)[C@H](O)[C@@H](NC(=O)c4ccccc4)c4ccccc4)C(C)=C1C3(C)C)[C@]1(OC(C)=O)CO[C@@H]1C[C@@H]2O [PACLITAXEL] | 8.82 | 6.85 | 5.79 | –
– | – | ClCCN(CCCl)CCOc1ccc(Nc2c3ccccc3nc3ccccc23)cc1 | 7.70 | 7.22 | 7.22 | –

Structure (SMILES) | pIC50 (HCT-116) | pIC50 (A549) | pIC50 (CCRF-CEM) | pIC50 [1] | pIC50 [10] | other results
OCc1cc(Nc2c3ccccc3nc3ccccc23)cc(OCCN(CCCl)CCCl)c1 | 8.26 | 8.25 | 8.15 | 7.52 | 8.12 | Weight (Mus musculus [2]): 1.2 g; Weight (Mus musculus [3]): -1.4 g; Weight (Mus musculus [4]): -3 g; Weight (Mus musculus [5]): -3 g; Weight (Mus musculus [6]): -3.9 g; T/C [7]: 0.37; T/C [8]: 0.17; T/C [9]: 0.14
